Screening results (PubChem)
Compounds with a hit are over-represented: about 3.8% of the library has one in this group of screens.
KCNQ1 block – blocks the human KCNQ1 potassium channel; hit rate 1.3% among 310,000; P51787; CHO-K1 KCNQ1, FluxOR thallium flux fluorescence; stronger effect = higher value; B-score at 10 µM;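 active means compounds whose thallium flux B-score, printed positive for inhibition, exceeds three library SD while starting fluorescence stays within three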;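 further: channel opened by potassium depolarization with thallium stimulus after 20 min compound exposure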
Target sequence (P51787 whole entry, looked up): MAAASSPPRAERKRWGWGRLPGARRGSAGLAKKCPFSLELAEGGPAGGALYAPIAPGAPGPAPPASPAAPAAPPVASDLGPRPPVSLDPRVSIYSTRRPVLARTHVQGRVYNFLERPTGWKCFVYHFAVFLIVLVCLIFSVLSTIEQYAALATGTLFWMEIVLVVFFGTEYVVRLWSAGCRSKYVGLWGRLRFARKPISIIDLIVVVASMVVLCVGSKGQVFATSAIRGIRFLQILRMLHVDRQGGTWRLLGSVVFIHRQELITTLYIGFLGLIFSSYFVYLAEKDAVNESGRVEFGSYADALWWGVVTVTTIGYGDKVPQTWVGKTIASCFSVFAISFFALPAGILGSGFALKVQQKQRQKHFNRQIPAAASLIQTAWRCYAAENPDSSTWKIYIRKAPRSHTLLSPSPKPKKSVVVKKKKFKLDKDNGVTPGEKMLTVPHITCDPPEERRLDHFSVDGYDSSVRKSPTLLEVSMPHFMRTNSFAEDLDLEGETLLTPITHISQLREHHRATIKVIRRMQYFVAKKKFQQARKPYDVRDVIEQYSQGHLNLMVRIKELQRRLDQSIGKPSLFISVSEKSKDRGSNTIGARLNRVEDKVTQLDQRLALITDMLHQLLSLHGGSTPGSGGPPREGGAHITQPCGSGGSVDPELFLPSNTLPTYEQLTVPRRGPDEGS
Kir21 inh – Kir2.1 (mouse) channel inhibition | HEK293-Kir2.1, FluxOR thallium flux fluorescence; stronger effect = lower value | hit rate 0.85% among 310,000 | AID 1672 | P35561 | B-score at 10 µM;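 active means fluorescence ratio B-score at or below minus 3 SD of library scores, with starting-brightness B-score within 2 SD, cut at about -4.2 in these data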;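 further: channel flux triggered by added potassium and thallium sulfate stimulus; B-score of peak minus minimum fluorescence over baseline after thallium stimulus; more negative B-score means stronger Kir2.1 block with less thallium influx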
KCNQ1 act – human KCNQ1 channel potentiation or activation | CHO-K1 KCNQ1, thallium flux FluxOR fluorescence; stronger effect = higher value | B-score at 10 µM | hit rate 0.35% among 310,000 | AID 2648;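 active means fluorescence ratio B-score, a plate-corrected score, at least three library SD, with initial intensity B-score within 5 SD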
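System: CHO-K1 cells stably expressing KCNQ1 / Medium: assay buffer for compound exposure, DMSO matched across wells / Reagent: thallium- and potassium-containing depolarizing buffer / Compound: one concentration, matched DMSO / Incubation: 20 min compound pretreatment at room temperature / Measured by: kinetic FluxOR fluorescence, 10 s baseline plus 110 s post-stimulus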
KCNK3 block – human KCNK3 channel inhibition, primary screen | B-score at 10 µM | hit rate 0.84% among 340,000 | AID 602410 | CHO-KCNK3 thallium flux, FluxOR fluorescence; stronger effect = lower value;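 active means B-score under library mean minus 4 SD, starting fluorescence ratio at most library mean plus 5 SD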;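 further: more negative B-score means stronger inhibition of thallium flux through KCNK3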
hERG protect – shields human hERG channel from block by proarrhythmic agents; Q12809; CHO-hERG, FluxOR thallium flux, dofetilide IC70 present; activation (rescue from dofetilide block), less the hit threshold, % at 10 µM; hit rate 0.51% among 310,000; AID 1511;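 active means activation above the mean of controls blocked by dofetilide plus 5 SD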;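 further: thallium influx through hERG after potassium depolarization seen as dye fluorescence rise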
KCNK9 block – blocks the human KCNK9 two-pore domain potassium channel; B-score at 10 µM; hit rate 1.2% among 310,000; Q9NPC2; HEK293 KCNK9, FluxOR thallium flux fluorescence; stronger effect = lower value;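 active means ratio B-score over 3 SD below the library mean, with starting fluorescence within 5 SD of its mean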;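 further: negative B-score means less thallium flux so channel inhibition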
Numbers stand for hits; - = inactive; . = no result shown.

SMILES | KCNQ1 block | Kir21 inh | KCNQ1 act | KCNK3 block | hERG protect | KCNK9 block
C#CCNC(=O)C1=C[C@H](c2ccc(Br)cc2)C[C@H](OCc2ccc(CO)cc2)O1 | - | -4.8 | - | - | - | -
CCCCOc1ccc(C(C)NC(=O)CCS(=O)(=O)Cc2ccccc2Cl)cc1 (stereo not drawn) | - | - | - | - | - | -
COc1ccc(C(C(=O)NC2CCCCC2)N(Cc2ccco2)C(=O)c2snc(C(N)=O)c2N)cc1 (stereo not drawn) | 9 | - | - | - | - | -
Cc1ccc(-n2nc3c(N4CCC(C(=O)NCc5ccccc5C)CC4)nnc(C)c3c2C)cc1 | 7 | - | - | - | - | -
O=C(CN(CC1CCCO1)C(=O)CNS(=O)(=O)c1ccc(F)cc1)NCc1ccccc1 (stereo not drawn) | - | - | - | - | - | -
O=C(NC(=S)N1CCc2ccccc21)c1ccccc1Cl | - | - | 24 | - | 31 | -
Cc1ccc(C(C)C)c(OCC(=O)N2CCN(c3ncccn3)CC2)c1 | . | . | . | - | . | .
CCCCN(c1ccccc1)S(=O)(=O)N(C)C | - | -5.1 | - | - | - | -
O=C1CC(=C(c2ccccc2)c2ccccc2)C(=O)N1CCCCN1CCN(c2cccc(Cl)c2)CC1 | - | - | - | - | - | -
CN(Cc1ccccc1)C(=S)NC(=O)c1ccc(-c2ccccc2)cc1 | - | - | - | - | - | -
CNC(=O)CSc1nnc(SCCC(=O)O)s1 | - | - | - | - | - | -
CN1C(=O)[C@@H]2[C@H](C1=O)[C@@H]1C(=O)Nc3ccccc3C(=O)N1[C@@H]2c1ccc(Br)cc1 | - | - | - | - | - | -
CCOC(=O)C1(CCc2ccccc2)CCN(Cc2ccc(OC)cc2)CC1 | - | -5.22 | - | - | - | -
COc1ccc(C(C(=O)NC2CCCC2)N(Cc2cccnc2)C(=O)c2snc(C(N)=O)c2N)cc1 (stereo not drawn) | - | - | - | - | - | -
COCCNC(=O)c1cc(-c2ccccc2)nn1Cc1cc(C)no1 | . | . | . | - | . | .
CCc1nnc(SCC(=O)Nc2ccccc2)nc1CC | - | - | - | - | 4.9 | -
C=C(C)CNC(=S)NN=C1c2ccccc2-c2ccccc21 | - | - | - | - | 22.0 | -
Cc1ccc(NC(=O)CSCC(=O)Nc2cc(Cl)ccc2N2CCOCC2)cc1 | 6 | - | - | - | - | -
S=C(c1ccc(-c2cccc(Cl)c2)o1)N1CCOCC1 | - | - | - | - | - | -
O=C(Nc1ccc(Cc2ccncc2)cc1)c1cccc([N+](=O)[O-])c1 | - | - | - | - | 9.8 | -
O=[N+]([O-])c1ccc(O)c(-c2cc(C(F)(F)F)nc(-c3ccccc3)n2)c1 | 7 | - | - | - | - | -
CCN(CCCn1c(=S)[nH]c2ncccc2c1=O)c1ccccc1 | - | - | - | - | 38.2 | -
CCN(Cc1ccccc1)Cc1nc(CCc2ccccc2)no1 | - | - | - | - | - | -
CC(Cc1ccc(O)c(O)c1)C(C)Cc1ccc(O)c(O)c1 (stereo not drawn) | - | -10.5 | - | . | - | -
Cc1cccc(NC(=O)Nc2ccc(Cl)cc2)n1 | - | - | - | - | - | -
SMILES | KCNQ1 block | Kir21 inh | KCNQ1 act | KCNK3 block | hERG protect | KCNK9 block
CCOn1c(=O)c(-c2cccs2)[n+]([O-])c2ccccc21 | - | - | - | - | - | -
O=C(O)/C(=C\c1ccccc1)c1ccc2ccccc2c1 | - | - | - | - | - | -
CC(=O)c1c(C(C)=O)c(C)n(-c2cccc([N+](=O)[O-])c2)c1C | - | - | - | - | - | -
Cc1ccc(C)c(NC(=O)c2ccccc2C(=O)c2ccccc2)c1 | - | - | - | . | - | -10
COc1ccc(Br)cc1CN(C)CC(O)COc1ccc(Br)cc1 (stereo not drawn) | - | -6.51 | - | - | - | -
CCNC(=S)N1CCN(Cc2ccc3c(c2)OCO3)CC1 | - | - | - | - | - | -
COc1cc2c(cc1OC)C(c1cccc([N+](=O)[O-])c1)N(C(=O)CCC(=O)O)CC2 (stereo not drawn) | - | - | - | - | - | -
O=C(N/N=C/c1ccc(-c2cccc([N+](=O)[O-])c2)o1)[C@H]1C[C@@H]1c1ccccc1 | - | - | - | - | - | -10
Cc1cc(C(=O)NNc2ccc(F)cc2)no1 | - | - | - | - | - | -
CN(C)c1ncc(C2=C(Cl)C(=O)C(N3CCCC3)=C(Cl)C2=O)s1 | 7 | - | - | - | - | -
C=CCOc1ccccc1CN(C(=O)CCl)c1ccc2c(c1)OCO2 | - | -4.2 | - | - | - | -
CC1CN(CCCCOc2ccc(Cl)c3ccccc23)CC(C)O1 (stereo not drawn) | - | - | - | - | - | -
COC(=O)NC(=S)Nc1ccc(Oc2ccc(Cl)cc2)c(Cl)c1 | - | - | - | - | - | -
COc1cc(/C=N/N2C(=O)CSC2=S)cc(Br)c1O | . | . | . | -9.4 | . | .
COc1ccc(C(CNC(=O)C(C)c2ccc3cc(OC)ccc3c2)N(C)C)cc1 (stereo not drawn) | - | -4.91 | - | - | - | -
COc1ccccc1C(=O)NNC(=O)C(=O)NC(C)(C)C | - | - | 9 | - | 7.4 | -
Nc1nc(Nc2ccccc2F)nc(N2CCOCC2)c1[N+](=O)[O-] | - | - | - | - | - | -
Oc1cccc(C=NN=C2c3ccccc3-c3ccccc32)c1 | . | . | . | -9 | . | .
C=CCn1c(COc2ccc(Cl)cc2)nnc1SCC(=O)N/N=C/c1cccc(O)c1 | - | - | - | - | - | -
Oc1ccccc1N=Nc1nc(-c2ccccc2)c(-c2ccccc2)[nH]1 | 10 | - | - | - | - | -
CC(=O)Nc1ccc(S(=O)(=O)N2CCSC2c2ccco2)cc1 (stereo not drawn) | - | - | - | - | - | -
O=C1CSC(c2ccccn2)N1c1ccc(Cl)c(Cl)c1 (stereo not drawn) | - | - | - | - | - | -7.6
COc1ccc(OC)c(NC(=O)c2c(NC(=O)c3ccco3)sc3c2CCC3)c1 | - | - | - | . | - | -7.5
COCC1CCCN(C(=O)c2cc(COc3ccc4ncccc4c3)on2)C1 (stereo not drawn) | 6 | - | - | - | - | -
CCN(Cc1ccccc1)S(=O)(=O)c1ccc(C(=O)N(CCCN(C)C)c2nc3c(C)c(C)ccc3s2)cc1 | 8 | -4.47 | - | - | - | -
CC(C)(C)c1ccc(OCCCC(=O)Nc2cccc(S(=O)(=O)N3CCOCC3)c2)cc1 | . | . | . | - | . | .
Cc1ccc(C(=O)Nc2c(C)cc(C)c3cccnc23)cc1 | - | - | - | - | - | -
NC(=O)CSc1nccn1Cc1ccccc1 | - | - | - | - | - | -
